Measurements reported in ChEMBL document CHEMBL4368859, “Discovery of boron-containing compounds as Aβ aggregation inhibitors and antioxidants for the treatment of Alzheimer's disease” (Medchemcomm, 2018).
The source made the active and inactive calls. No cut-off for these calls is given here.

How the values were obtained:
[1] = molecular target: T1, Amyloid-beta precursor protein (Homo sapiens, UniProt P05067); experiment: Inhibition of self-induced aggregation of amyloid beta (1 to 42) (unknown origin) after 48 hrs by thioflavin T-based fluorescence method
[2] = Antioxidant activity assessed as trolox equivalents of AAPH radical scavenging activity at 20 uL preincubated for 10 mins followed by AAPH addition measured every min for 120 mins by ORAC-FL assay; format: functional
Summary of the method: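 Test compound diluted to 10 µM in 75 mM phosphate buffer (pH 7.4). It was pre-incubated with fluorescein (70 nM final) at 37 °C, then AAPH (40 mM solution) was added. Fluorescence (ex 485/em 520 nm) was read each minute for 120 min. […] Triplicates, at least three independent runs, mean ± SD.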

[3] = molecular target: T1, Amyloid-beta precursor protein; experiment: Inhibition of self-induced aggregation of amyloid beta (1 to 42) (unknown origin) at 20 uM after 48 hrs by thioflavin T-based fluorescence method relative to control
Summary of the method: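 Aβ1-42 stock was in 1% ammonium hydroxide, diluted in 50 mM phosphate buffer (pH 7.4). Peptide (25 µM final) was incubated ± compound at 37 °C for 48 h, with peptide-free blanks. Samples were diluted in 50 mM glycine-NaOH (pH 8.0) with 5 µM ThT and read after 5 min (ex 450/em 485 nm). Inhibition = (1−IFi/IFc)×100 after background subtraction. At least three independent measurements, mean ± SD.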

[4] = Metal chelating activity assessed as Fe3+-compound complex formation at 20 uM after 30 mins by UV-Vis spectrophotometric method
[5] = Metal chelating activity assessed as Zn2+-compound complex formation at 20 uM after 30 mins by UV-Vis spectrophotometric method
Summary of the method: (§1)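 UV-Vis absorption spectra were recorded for compound (20 µM final) alone or with CuSO4, FeSO4 or ZnCl2 (40 µM final) after 30 min. Medium was 20% (v/v) ethanol/buffer (20 mM HEPES, 150 mM NaCl, pH 7.4), at room temperature.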

[6] = Metal chelating activity assessed as Cu2+-compound complex formation by measuring shift in maximum absorption wavelength at 20 uM after 30 mins by UV-Vis spectrophotometric method; summary of the method: as §1
[7] = molecular target: T1, Amyloid-beta precursor protein; experiment: Potency index, ratio of curcumin IC50 to test compound IC50 for self-induced aggregation of amyloid beta (1 to 42) (unknown origin)
[8] = Metal chelating activity assessed as Fe2+-compound complex formation by measuring shift in maximum absorption wavelength at 20 uM after 30 mins by UV-Vis spectrophotometric method; summary of the method: as §1

T1 sequence (P05067 whole entry): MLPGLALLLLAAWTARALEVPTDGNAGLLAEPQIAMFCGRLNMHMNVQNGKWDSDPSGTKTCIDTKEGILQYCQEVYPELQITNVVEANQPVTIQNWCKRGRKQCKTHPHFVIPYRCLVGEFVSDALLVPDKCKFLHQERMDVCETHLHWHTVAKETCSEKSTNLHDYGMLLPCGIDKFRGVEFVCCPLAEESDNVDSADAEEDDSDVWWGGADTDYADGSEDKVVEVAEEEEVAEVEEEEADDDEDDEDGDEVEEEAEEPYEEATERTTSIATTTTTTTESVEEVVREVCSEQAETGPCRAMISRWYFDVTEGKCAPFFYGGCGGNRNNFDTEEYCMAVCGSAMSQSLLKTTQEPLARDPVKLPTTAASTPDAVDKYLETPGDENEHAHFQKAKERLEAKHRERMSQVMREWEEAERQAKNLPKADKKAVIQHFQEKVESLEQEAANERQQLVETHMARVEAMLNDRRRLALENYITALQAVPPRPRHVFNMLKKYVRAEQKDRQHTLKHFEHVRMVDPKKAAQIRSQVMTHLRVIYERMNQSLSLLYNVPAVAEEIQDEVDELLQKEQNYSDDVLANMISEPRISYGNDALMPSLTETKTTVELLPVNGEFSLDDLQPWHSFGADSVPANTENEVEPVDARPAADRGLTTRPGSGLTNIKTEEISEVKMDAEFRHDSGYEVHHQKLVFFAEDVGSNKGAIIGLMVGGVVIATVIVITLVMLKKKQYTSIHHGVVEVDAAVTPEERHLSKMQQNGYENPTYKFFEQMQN

Structure (SMILES) | IC50 [1] [µM] | Activity (umolequiv/umol) [2] | inhibition [3] [%] | also measured
OB1Oc2ccc3cc(O)ccc3c2C=C1c1cc(O)cc(O)c1 | 8.9 | 5.87 | 70.3 | 
OB1Oc2ccc3cc(O)ccc3c2C=C1c1ccc(O)c(O)c1 | 4.6 | 4.05 | 80.5 | 
CN(C)c1ccc2c3c(ccc2c1)OB(O)C(c1cc(O)cc(O)c1)=C3 |  | 5.27 | 32.4 | 
OB1Oc2ccc3ccc(O)cc3c2C=C1c1ccc(O)c(O)c1 | 3.4 | 4.55 | 82.8 | Activity [4]: inactive; Activity [5]: inactive; Activity [6]: 355 nm; Ratio IC50 [7]: 4; Activity [8]: 350 nm
OB1Oc2ccc3ccc(O)cc3c2C=C1c1ccc(O)cc1 |  | 4.45 | 20.5 | 
OB1Oc2ccc3cc(O)ccc3c2C=C1c1ccc(O)cc1 |  | 3.94 | 12.3 | 
OB1Oc2cc(O)ccc2C=C1c1cc(O)cc(O)c1 | 21.7 | 4.84 | 50.2 | 
OB1Oc2ccc3ccccc3c2C=C1c1cc(O)cc(O)c1 | 12.6 | 3 | 67.3 | 
COc1ccc(/C=C/c2cc(OC)cc(OC)c2)cc1 |  | 0.21 |  | 
OB1Oc2ccc(O)cc2C=C1c1ccc(O)c(O)c1 | 17.5 | 4.09 | 58.8 | 
CN(C)c1ccc2c3c(ccc2c1)OB(O)C(c1ccc(O)cc1)=C3 |  | 2.41 | 0 | 
CN(C)c1ccc2c3c(ccc2c1)OB(O)C(c1ccc(O)c(O)c1)=C3 |  | 4.88 | 49.5 | 
COc1cc(/C=C/C(=O)O)ccc1O |  | 3.24 |  | 
OB1Oc2ccc3ccc(O)cc3c2C=C1c1cc(O)cc(O)c1 | 4.9 | 5.34 | 78.7 | 
Oc1ccc(/C=C/c2cc(O)cc(O)c2)cc1 |  | 5.33 |  | 
OB1Oc2ccc3ccccc3c2C=C1c1ccc(O)cc1 |  | 2.06 | 0 | 
OB1Oc2ccc3ccccc3c2C=C1c1ccc(O)c(O)c1 |  | 2.7 | 43.7 | 
